Assay results as given in paper PMC3582828 (European journal of medicinal chemistry, 2012).

Legend:
[1] = target: PDE1; test: PDE enzyme assay; type: biochemical; conditions: for IC50: read-out: PDE1 IC50, Data obtained by BPS Bioscience; for PDEX/PDE5 (PDE1): selectivity ratio IC50 PDE1 / IC50 PDE5
Procedure, shortened: (§1)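 Each PDE was incubated at room temperature for 60 min in PDE assay buffer with 100 nM FAM-cGMP or FAM-cAMP substrate, 0.125 ng enzyme and test compound. A 1:100 binding-agent solution was then added for 60 min at room temperature.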

[2] = target: PDE2 (Homo sapiens, UniProt O00408); test: PDE enzyme assay; type: biochemical; conditions: selectivity ratio IC50 PDE2 / IC50 PDE5
[3] = target: PDE3; test: PDE enzyme assay; type: biochemical; conditions: for IC50: read-out: PDE3 IC50, Data obtained by BPS Bioscience; for PDEX/PDE5 (PDE3): selectivity ratio IC50 PDE3 / IC50 PDE5
Procedure, shortened: as §1

[4] = target: PDE4; test: PDE enzyme assay; type: biochemical; conditions: for IC50: read-out: PDE4 IC50, Data obtained by BPS Bioscience; for PDEX/PDE5 (PDE4): selectivity ratio IC50 PDE4 / IC50 PDE5
Procedure, shortened: as §1

[5] = target: PDE5 (Homo sapiens, UniProt O76074); test: PDE enzyme assay; type: biochemical; conditions: ratio IC50 PDE5 / IC50 PDE5
[6] = target: PDE7; test: PDE enzyme assay; type: biochemical; conditions: for IC50: read-out: PDE7 IC50, Data obtained by BPS Bioscience; for PDEX/PDE5 (PDE7): selectivity ratio IC50 PDE7 / IC50 PDE5
Procedure, shortened: as §1

[7] = system: PDE8; test: PDE enzyme assay; type: biochemical; conditions: selectivity ratio IC50 PDE8 / IC50 PDE5
[8] = target: PDE9 (Homo sapiens, UniProt O76083); test: PDE enzyme assay; type: biochemical; conditions: selectivity ratio IC50 PDE9 / IC50 PDE5
[9] = target: PDE10 (Homo sapiens, UniProt Q9Y233); test: PDE enzyme assay; type: biochemical; conditions: selectivity ratio IC50 PDE10 / IC50 PDE5
[10] = target: PDE11 (Homo sapiens, UniProt Q9HCR9); test: PDE enzyme assay; type: biochemical; conditions: selectivity ratio IC50 PDE11 / IC50 PDE5
[11] = Pharmacokinetics in mouse brain tissue and plasma; type: in vivo, male BALB/c mice
Procedure, shortened: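 Test compound was dosed at 50 mg/kg p.o. in 0.05% aqueous methylcellulose. Plasma (retro-orbital blood, heparin) and brain were taken at 0, 0.25, 0.5, 1, 2 and 4 h, with 3 mice per time point. Brain was rinsed in cold saline and homogenised in methanol. LC/MS/MS used an internal standard and 1/x2-weighted linear regression. Penetration was expressed as brain/plasma Cmax and AUC ratios.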

[12] = system: LTP in slices from APP/PS1 mice; test: LTP in hippocampal slices from APP/PS1 mice; set-up: species or system APP/PS1 mouse; conditions: 50 nM through bath solution for 10 min prior to θ-burst
[13] = system: APP/PS1 mice; test: 2-day radial arm water maze; type: in vivo, APP/PS1 mouse; conditions: 3 mg/kg, i.p., for 3 weeks; 3–4 month old APP/PS1 mice; vehicle ~3 errors

PDE2, sequence (O00408 whole entry): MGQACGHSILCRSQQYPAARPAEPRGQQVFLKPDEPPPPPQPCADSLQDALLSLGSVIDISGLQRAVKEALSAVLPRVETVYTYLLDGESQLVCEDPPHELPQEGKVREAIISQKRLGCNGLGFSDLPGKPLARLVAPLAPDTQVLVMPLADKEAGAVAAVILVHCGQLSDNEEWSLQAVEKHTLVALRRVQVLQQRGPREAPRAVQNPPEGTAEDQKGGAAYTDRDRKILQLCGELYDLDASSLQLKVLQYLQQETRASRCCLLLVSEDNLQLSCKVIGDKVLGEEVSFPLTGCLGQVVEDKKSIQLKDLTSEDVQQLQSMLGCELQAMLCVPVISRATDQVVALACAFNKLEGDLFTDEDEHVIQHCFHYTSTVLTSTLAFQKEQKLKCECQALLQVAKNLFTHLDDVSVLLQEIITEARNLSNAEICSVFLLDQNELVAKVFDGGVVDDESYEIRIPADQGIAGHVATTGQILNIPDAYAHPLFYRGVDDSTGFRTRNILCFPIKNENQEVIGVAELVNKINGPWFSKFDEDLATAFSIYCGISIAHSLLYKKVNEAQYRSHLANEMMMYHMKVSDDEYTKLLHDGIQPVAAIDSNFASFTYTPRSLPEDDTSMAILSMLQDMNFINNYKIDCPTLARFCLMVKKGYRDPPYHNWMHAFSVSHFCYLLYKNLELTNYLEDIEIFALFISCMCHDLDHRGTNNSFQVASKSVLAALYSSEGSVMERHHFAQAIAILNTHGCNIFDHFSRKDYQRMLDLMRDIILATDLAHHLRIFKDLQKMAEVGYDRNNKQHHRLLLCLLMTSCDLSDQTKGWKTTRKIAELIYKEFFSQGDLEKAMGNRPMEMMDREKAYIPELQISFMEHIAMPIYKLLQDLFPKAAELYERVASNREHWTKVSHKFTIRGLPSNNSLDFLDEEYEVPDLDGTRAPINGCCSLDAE
PDE9, sequence (O76083 whole entry): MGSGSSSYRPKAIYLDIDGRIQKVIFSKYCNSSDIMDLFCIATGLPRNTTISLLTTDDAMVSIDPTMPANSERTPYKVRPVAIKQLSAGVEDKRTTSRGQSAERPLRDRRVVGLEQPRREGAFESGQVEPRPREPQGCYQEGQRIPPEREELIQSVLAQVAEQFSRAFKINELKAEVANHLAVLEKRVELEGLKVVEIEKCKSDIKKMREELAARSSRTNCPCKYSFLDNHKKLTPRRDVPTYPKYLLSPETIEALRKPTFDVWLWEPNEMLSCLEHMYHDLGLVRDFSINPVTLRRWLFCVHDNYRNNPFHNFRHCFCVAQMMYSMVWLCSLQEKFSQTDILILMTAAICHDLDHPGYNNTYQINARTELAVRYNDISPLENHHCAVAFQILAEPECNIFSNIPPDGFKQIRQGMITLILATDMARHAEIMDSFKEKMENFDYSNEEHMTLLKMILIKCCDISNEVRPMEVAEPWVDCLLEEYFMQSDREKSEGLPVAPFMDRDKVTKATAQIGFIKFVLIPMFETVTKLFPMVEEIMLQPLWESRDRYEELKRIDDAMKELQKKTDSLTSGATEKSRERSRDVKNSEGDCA
PDE10, sequence (Q9Y233 whole entry): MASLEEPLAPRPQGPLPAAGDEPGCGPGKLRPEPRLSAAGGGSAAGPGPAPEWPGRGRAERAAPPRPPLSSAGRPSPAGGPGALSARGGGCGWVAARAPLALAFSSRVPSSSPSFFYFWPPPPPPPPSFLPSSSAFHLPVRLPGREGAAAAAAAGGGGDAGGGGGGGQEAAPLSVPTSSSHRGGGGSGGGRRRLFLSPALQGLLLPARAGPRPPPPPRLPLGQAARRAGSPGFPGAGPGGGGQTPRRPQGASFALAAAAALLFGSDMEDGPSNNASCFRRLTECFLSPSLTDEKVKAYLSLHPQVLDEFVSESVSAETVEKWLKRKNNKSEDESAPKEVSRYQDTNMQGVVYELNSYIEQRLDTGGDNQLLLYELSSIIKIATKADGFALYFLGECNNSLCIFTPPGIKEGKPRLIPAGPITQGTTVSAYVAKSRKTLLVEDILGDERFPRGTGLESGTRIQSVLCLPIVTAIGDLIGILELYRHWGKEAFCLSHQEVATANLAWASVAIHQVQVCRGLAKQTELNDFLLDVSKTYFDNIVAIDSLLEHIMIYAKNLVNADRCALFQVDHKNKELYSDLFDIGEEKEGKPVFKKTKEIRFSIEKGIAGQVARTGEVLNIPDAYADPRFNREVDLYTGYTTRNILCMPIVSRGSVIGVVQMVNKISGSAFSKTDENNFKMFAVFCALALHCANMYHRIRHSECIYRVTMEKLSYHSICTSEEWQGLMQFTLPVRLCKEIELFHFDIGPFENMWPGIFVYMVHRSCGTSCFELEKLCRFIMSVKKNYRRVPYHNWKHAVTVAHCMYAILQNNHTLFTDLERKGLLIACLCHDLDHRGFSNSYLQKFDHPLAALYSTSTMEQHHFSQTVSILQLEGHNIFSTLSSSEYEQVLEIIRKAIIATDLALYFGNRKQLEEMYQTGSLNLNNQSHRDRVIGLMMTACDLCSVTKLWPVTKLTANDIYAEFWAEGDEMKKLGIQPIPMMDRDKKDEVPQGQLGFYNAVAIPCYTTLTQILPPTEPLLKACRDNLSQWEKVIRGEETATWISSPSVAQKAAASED
PDE11, sequence (Q9HCR9 whole entry): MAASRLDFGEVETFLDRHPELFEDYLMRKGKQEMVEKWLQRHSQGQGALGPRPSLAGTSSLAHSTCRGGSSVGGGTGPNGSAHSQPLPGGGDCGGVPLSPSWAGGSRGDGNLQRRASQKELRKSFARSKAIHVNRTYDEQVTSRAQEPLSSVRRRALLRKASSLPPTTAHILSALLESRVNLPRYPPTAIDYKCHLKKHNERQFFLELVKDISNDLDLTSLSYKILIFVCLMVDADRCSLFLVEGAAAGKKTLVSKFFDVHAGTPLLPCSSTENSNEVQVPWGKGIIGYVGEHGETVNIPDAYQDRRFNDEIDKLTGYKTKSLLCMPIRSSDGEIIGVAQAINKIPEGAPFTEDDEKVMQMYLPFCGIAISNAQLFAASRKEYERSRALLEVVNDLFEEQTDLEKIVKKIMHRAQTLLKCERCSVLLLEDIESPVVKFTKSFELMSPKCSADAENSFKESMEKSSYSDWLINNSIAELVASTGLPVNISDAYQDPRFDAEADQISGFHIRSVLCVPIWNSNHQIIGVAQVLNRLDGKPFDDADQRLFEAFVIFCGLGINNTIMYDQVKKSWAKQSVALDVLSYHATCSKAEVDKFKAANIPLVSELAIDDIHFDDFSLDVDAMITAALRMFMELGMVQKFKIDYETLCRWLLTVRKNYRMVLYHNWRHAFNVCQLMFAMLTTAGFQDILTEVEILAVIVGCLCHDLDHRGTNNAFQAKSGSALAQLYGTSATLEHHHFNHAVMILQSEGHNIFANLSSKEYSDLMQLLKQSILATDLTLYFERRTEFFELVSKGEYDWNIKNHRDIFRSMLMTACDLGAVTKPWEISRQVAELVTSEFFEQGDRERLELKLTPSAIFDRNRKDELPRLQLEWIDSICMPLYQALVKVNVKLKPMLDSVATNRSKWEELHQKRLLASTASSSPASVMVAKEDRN

Row | SMILES | IC50 [1] [µM] | PDEX/PDE5 (PDE1) [1] | PDEX/PDE5 (PDE2) [2] | IC50 [3] [µM] | PDEX/PDE5 (PDE3) [3] | IC50 [4] [µM] | PDEX/PDE5 (PDE4) [4] | PDEX/PDE5 (PDE5) [5] | IC50 [6] [µM] | PDEX/PDE5 (PDE7) [6] | PDEX/PDE5 (PDE8) [7] | PDEX/PDE5 (PDE9) [8] | PDEX/PDE5 (PDE10) [9] | PDEX/PDE5 (PDE11) [10] | Blood brain barrier penetration [11] | Effect on LTP in WT slices [12] | Errors in the 2-day RAWM test [13]
1 | COc1ccc(CNc2c(CO)cnc3c(N(C)C)cc(C#N)cc23)cc1Cl [7b, 4-[(3-chloro-4-methoxybenzyl)amino]-8-(N,N-dimethylamino)-3-(hydroxymethyl) quinoline-6-carbonitrile] | > 10 | >10^4 | >10^4 | > 10 | >10^4 | > 10 | >10^4 | 1 | > 10 | >10^4 | >10^4 | >10^4 | >10^4 | >10^4 | – | – | –
2 | COc1ccc(CNc2c(CO)cnc3c(C4CC4)cc(C#N)cc23)cc1Cl [7a, 4-[(3-chloro-4-methoxybenzyl)amino]-8-cyclopropyl-3-(hydroxymethyl) quinoline-6-carbonitrile] | > 10 | >10^4 | >10^4 | > 10 | >10^4 | > 10 | >10^4 | 1 | > 10 | >10^4 | >10^4 | >10^4 | >10^4 | >10^4 | readily crosses the blood brain barrier | no effect | less than 2 errors
